In one data set the test system is HL-60. The data set can be described thus: Cytotoxicity against human HL60 cells by SRB assay. It is filed as functional, cell-based. The essentials:
(§1)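 SRB assay on tumor cells. Three independent experiments, five replicate wells for each concentration. IC50 obtained by linear regression where applicable. Mitomycin served as positive control.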
On the technique in general: The SRB assay estimates cell density from bound dye.

In data set [1] the test system is Aorta. Briefly: Vasodilatory activity in rat thoracic aorta assessed as relaxation of phenylephrine-induced precontraction at 4 to 10 ug/mL. The format is functional, tissue-based. The essentials: (§2)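 Isolated thoracic aortic rings about 3 mm long, taken after pentobarbital anesthesia (60 mg/kg ip). Rings held in Krebs solution at pH 7.4 and 37 °C, gassed with 95% O2/5% CO2, for isometric tension recording. Equilibrated 1 h at 2 g resting tension, then challenged repeatedly with 80 mM KCl. Precontracted with 10^-6 M phenylephrine. Endothelium confirmed by >80% relaxation to 10^-6 M acetylcholine.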

For another data set, the system named is SMMC-7721. The data set can be described thus: Cytotoxicity against human SMMC7721 cells by SRB assay. The format is functional, cell-based. The essentials:
as §1

Data set [2] has as its system Aorta. Briefly: Vasodilatory activity in rat thoracic aorta assessed as relaxation of phenylephrine-induced precontraction at 10 ug/mL. The format is functional. Further details: scale not given: the % may be the effect or the level left. The essentials:
as §2

Data set [3] can be described thus: Solubility of the compound. It is filed as physicochemical.

Active and inactive are the calls of the source. The calls are words filed in the database; no cut-off is given here.

Consider `CC1(C)O[C@H]1C(=O)C[C@H](C(=O)O)[C@@H]1CC[C@]2(C)C3=CC[C@H]4C(C)(C)C(=O)CC[C@]4(C)[C@H]3CC[C@@]12C`, for which the outcome in the data set on HL-60, in the data set on Aorta [1] and in the data set with SMMC-7721 was inactive.
As to `CC(C)=CC(=O)[C@@H](O)[C@H](C)[C@@H]1CC[C@]2(C)C3=CC[C@H]4C(C)(C)[C@@H](O)CC[C@]4(C)[C@H]3CC[C@@]12C`, the result with HL-60, in the data set with Aorta [1] and with SMMC-7721 was inactive.
Consider `CC1(C)[C@H](O)CC[C@]2(C)[C@H]3CC[C@@]4(C)[C@H]([C@H]5COC(=O)[C@@](O)(C(C)(C)O)C5)CC[C@]4(C)C3=CC[C@@H]12`, for which the outcome with HL-60, in the data set on Aorta [1] and in the data set on SMMC-7721 was inactive.
For the compound `C[C@@H]([C@@H]1O[C@@H]1[C@@H]1OC1(C)C)[C@@H]1CC[C@]2(C)C3=CC[C@H]4C(C)(C)C(=O)CC[C@]4(C)[C@H]3CC[C@@]12C`, the outcome in the data set with HL-60, in the data set on Aorta [1] and in the data set with SMMC-7721 was inactive.
As to `CC1(C)[C@H](O)CC[C@]2(C)[C@H]3CC[C@@]4(C)[C@H](C5=CC(=O)NC5=O)CC[C@]4(C)C3=CC[C@@H]12` [DYSOLENTICIN J], in the data set with Aorta [2], the Activity is 87.4%. The outcome in the data set on HL-60 and in the data set on SMMC-7721 was inactive.
`CC1(C)[C@H](O)CC[C@]2(C)[C@H]3CC[C@@]4(C)[C@H](C5COC(=O)C5)CC[C@]4(C)C3=CC[C@@H]12` (stereo partly drawn): the Activity with Aorta [2] was 37.5%. The outcome in the data set with HL-60 and with SMMC-7721 was inactive.
For the compound `CC1(C)C(=O)CC[C@]2(C)[C@H]3CC[C@@]4(C)[C@H](C5COC(=O)C5)CC[C@]4(C)C3=CC[C@@H]12` (stereo partly drawn), the Activity in the data set on Aorta [2] is recorded as 43.5%. The outcome with HL-60 and in the data set on SMMC-7721 was inactive.
For the compound `C[C@@H](CC(=O)[C@@H]1OC1(C)C)[C@@H]1CC[C@]2(C)C3=CC[C@H]4C(C)(C)C(=O)CC[C@]4(C)[C@H]3CC[C@@]12C`, the solubility result in data set [3] was “Insoluble”. In addition, the outcome in the data set with Aorta [1] was inactive.
In the case of `CCO[C@]1([C@@H]2OC2(C)C)CC([C@@H]2CC[C@]3(C)C4=CC[C@H]5C(C)(C)[C@H](O)CC[C@]5(C)[C@H]4CC[C@@]23C)CO1` (stereo partly drawn) [DYSOLENTICIN F], in data set [3], the solubility result is “Insoluble”. In the data set with Aorta [1], the outcome was inactive.
In the case of `COC(=O)[C@@H](CC(=O)[C@@H]1OC1(C)C)[C@@H]1CC[C@]2(C)C3=CC[C@H]4C(C)(C)C(=O)CC[C@]4(C)[C@H]3CC[C@@]12C`, the outcome in the data set with HL-60 and with SMMC-7721 was inactive.
On to `CC1(C)C(=O)CC[C@]2(C)[C@H]3CC[C@@]4(C)[C@H](C5=CC(O)(CO)OC5=O)CC[C@]4(C)C3=CC[C@@H]12` (mixture of isomers) [DYSOLENTICIN C], for which the solubility result in data set [3] is “Insoluble”.
Consider `CC(C)=CCC[C@H](C)[C@@H]1CC[C@]2(C)C3=CC[C@H]4C(C)(C)[C@@H](O)CC[C@]4(C)[C@H]3CC[C@@]12C`, for which the result in the data set with HL-60, in the data set with Aorta [1] and with SMMC-7721 was inactive.
Turning to `CC(=O)[C@@H]1CC[C@]2(C)C3=CC[C@H]4C(C)(C)C(=O)CC[C@]4(C)[C@H]3CC[C@@]12C` [DYSOLENTICIN G], the solubility result in data set [3] is recorded as “Insoluble”.
In the case of `CC(C)=C[C@@H]1C=C([C@@H]2CC[C@]3(C)C4=CC[C@H]5C(C)(C)C(=O)CC[C@]5(C)[C@H]4CC[C@@]23C)C(=O)O1`, the result in the data set on HL-60 and with SMMC-7721 was inactive.
On to `CC(C)C(=O)C1(O)CC([C@@H]2CC[C@]3(C)C4=CC[C@H]5C(C)(C)C(=O)CC[C@]5(C)[C@H]4CC[C@@]23C)CO1` (mixture of isomers), for which the outcome with HL-60, in the data set on Aorta [1] and with SMMC-7721 was inactive.
On to `CC1(C)C(=O)CC[C@]2(C)[C@H]3CC[C@@]4(C)[C@H](C5=CC(=O)NC5=O)CC[C@]4(C)C3=CC[C@@H]12` [LAXIRACEMOSIN H], for which, in the data set with Aorta [2], the Activity was determined as 18.3%. Besides, the outcome in the data set on HL-60 and in the data set on SMMC-7721 was inactive.
As to `CC(C)C(=O)C1(O)CC([C@@H]2CC[C@]3(C)C4=CC[C@H]5C(C)(C)[C@H](O)CC[C@]5(C)[C@H]4CC[C@@]23C)CO1` (mixture of isomers), the outcome in the data set with HL-60, in the data set with Aorta [1] and in the data set on SMMC-7721 was inactive.

The values above are taken from ChEMBL document CHEMBL1833837, “Tirucallane-type triterpenoids from Dysoxylum lenticellatum” (J Nat Prod, 2011).
